# SR-BI uptake up: activators of SR-BI mediated DiI-HDL uptake, primary screen, ldlA[mSR-BI] CHO cells, DiI fluorescence; 3 h; 100 = double the neutral-control signal; activation, % at 12.5 µM; hit rate 0.096% among 320,000;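 active = mean replicate activation of at least 60% and every replicate at or above 60%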;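 also: 0% = median plate neutral-control signal and 100% = twice that signal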
#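 Test system: SR-BI-overexpressing, LDLR-lacking CHO cells. Measured by: DiI fluorescence, bottom read. Medium: Ham's F12 with 0.5% BSA, HEPES 25 mM, pH 7.4. Timing: 3 h uptake period with compound, 37 °C.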
# SR-BI HDL uptake: inhibitors of SR-BI mediated HDL lipid uptake, primary screen, ldlA[mSR-BI] cells, fluorescence, single point; Scavenger receptor class B member 1 (Mus musculus), Q61009; ldlA[mSR-BI] CHO cells, DiI-HDL uptake fluorescence, 3 h; inhibition, % at 12.5 µM; hit rate 0.96% among 320,000; AID 488896, 2010;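 active = mean replicate inhibition of at least 70% and a set share of replicates each scoring 70 or more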;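 also: 0% = median of neutral control wells and 100% = median of positive control wells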
# AHR act: AHR activators, primary screen, cell-based, luminescence, luciferase reporter, human | AID 2796, 2010 | AHR-responsive luciferase reporter cells | hit rate 2.5% among 320,000 | activation, % at 5 µM; in the data active = activation above about 47%;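 also: 0% = vehicle wells and 100% = reference agonist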
# Target sequence (P35869 whole entry, looked up): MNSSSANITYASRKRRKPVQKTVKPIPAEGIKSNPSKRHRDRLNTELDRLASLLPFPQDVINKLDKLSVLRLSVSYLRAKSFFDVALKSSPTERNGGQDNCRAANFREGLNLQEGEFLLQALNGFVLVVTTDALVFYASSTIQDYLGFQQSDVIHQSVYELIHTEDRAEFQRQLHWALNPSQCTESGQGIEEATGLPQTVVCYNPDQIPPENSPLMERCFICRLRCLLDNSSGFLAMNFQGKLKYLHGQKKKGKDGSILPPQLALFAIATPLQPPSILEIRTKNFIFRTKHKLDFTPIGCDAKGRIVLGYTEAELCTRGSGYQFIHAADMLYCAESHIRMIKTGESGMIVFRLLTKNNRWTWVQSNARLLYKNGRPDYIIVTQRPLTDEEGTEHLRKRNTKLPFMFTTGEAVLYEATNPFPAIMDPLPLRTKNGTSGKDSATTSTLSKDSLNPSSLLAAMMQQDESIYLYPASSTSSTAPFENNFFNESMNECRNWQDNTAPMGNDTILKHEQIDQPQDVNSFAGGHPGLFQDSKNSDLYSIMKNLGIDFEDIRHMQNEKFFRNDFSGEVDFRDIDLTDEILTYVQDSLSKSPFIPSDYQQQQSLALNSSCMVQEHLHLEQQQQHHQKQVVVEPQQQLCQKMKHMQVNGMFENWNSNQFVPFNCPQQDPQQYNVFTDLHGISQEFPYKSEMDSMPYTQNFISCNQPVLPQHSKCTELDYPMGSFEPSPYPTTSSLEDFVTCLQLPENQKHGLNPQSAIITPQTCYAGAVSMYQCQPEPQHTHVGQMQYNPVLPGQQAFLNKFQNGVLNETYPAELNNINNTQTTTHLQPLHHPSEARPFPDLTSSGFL
# ABCB6 inh 2: ABCB6 transporter inhibitors, primary screen, K562-ABCB6 cells, flow cytometry, MLPCN library | hit rate 0.19% among 360,000 | ATP-binding cassette sub-family B member 6 (Homo sapiens), Q9NP58 | fluorescence ratio to DMSO, % at 10 µM | K562-ABCB6 porphyrin accumulation, 1 h; hits give low values;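 active = fluorescence ratio to DMSO below 75%, the collection mean minus 3 SD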;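 also: signal is porphyrin accumulated inside mitochondria; 100% equals median channel fluorescence of DMSO control wells; lower ratio means ABCB6 inhibition with less porphyrin fluorescence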
# HIF act: HIF pathway transcriptional activators, primary screen, cell-based, U2OS HRE-luciferase, luminescence. U2OS HRE-luciferase reporter; normalized: DMSO 0%, desferrioxamine 100%. activation, % at 7.5 µM (by protocol). AID 1910, 2009. hit rate 0.32% among 300,000;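 active = mean activation of at least 10% of the iron chelator positive control signal, with at least half of replicates also reaching 10%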
# GAA850 FXN act: FXN promoter activators, primary screen, cell-based, luciferase luminescence, HEK293 lucGAA850; HEK293 lucGAA850 FXN promoter luciferase reporter, 24 h; percent of 10 µM SAHA response; activation, % at 6 µM; hit rate 0.56% among 360,000; AID 540364, 2011;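 active = activation above the average of all compounds screened plus 3 SD, cutoff fixed separately per campaign, cut at about 7.5% in these data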;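 also: 0% = DMSO wells and 100% = 10 µM SAHA wells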
# An asterisk follows results filed as active; nt = no result given. The list is not random: actives were taken first. Their share in the collection is about 3.9%.
SMILES,SR-BI uptake up,SR-BI HDL uptake,AHR act,ABCB6 inh 2,HIF act,GAA850 FXN act
COC(=O)COc1cc(Br)c(/C=C2/SC(=O)N(CC(=O)N3CCCC3)C2=O)cc1OC,-82.1,82.1*,6.6,93.0,-0.5,0.5
COc1cc(OC)c(Nc2cc(C)nc3nc(C)nn23)cc1Cl,2.5,-2.5,5.3,100.0,-0.3,2.3
CON/C=N/C(=S)Nc1ncc(C(F)(F)F)cc1Cl,3.9,-3.9,11.5,96.0,0.0,0.3
COc1cccc(/C=N/NC(=O)c2ccoc2C)c1O,nt,nt,7.9,98.0,24.8*,-5.3
COc1cccc(C(=O)NN2CC(O)=C(c3nc(C)cs3)C2=N)c1,-21.2,21.2,53.5*,99.0,0.0,-0.7
CN1CCN(S(=O)(=O)c2cccc(C(=O)Nc3cccc([N+](=O)[O-])c3)c2)CC1,-10.3,10.3,1.2,102.0,0.1,1.3
CCN(CC)c1nc2ccccc2c(N)c1-c1ccccc1,-1.4,1.4,55.5*,94.0,-1.1,-2.8
COc1ccc(-c2[nH]ncc2CN2CCCC(C(=O)c3cccc(OC)c3)C2)cc1 (configuration not stated),6.5,-6.5,72.9*,100.0,-0.1,3.2
Cc1ccc(S(=O)(=O)N2CCN(C(=O)CSc3nnnn3C)CC2)c(C)c1,-30.9,30.9,-0.1,98.0,-0.3,0.2
Brc1ccc(-c2cn3nc4c(nc3n2)CCCC4)cc1,-1.9,1.9,-6.9,110.0,-2.2,2.7
O=C(NNC(=S)Nc1ccc(F)cc1)c1ccccc1OC(F)F,2.3,-2.3,91.9*,107.0,0.2,0.7
Cc1ccccc1NC(=O)c1ccccc1O,4.0,-4.0,5.9,97.0,408.0*,4.4
O=C(/C=C/c1ccccc1Cl)Nc1cccnc1,14.4,-14.4,51.7*,99.0,1.5,3.6
O=C(N/N=C/c1cccnc1)c1ccc(NC(=O)c2ccc(Cl)cc2)cc1,-15.7,15.7,0.9,100.0,39.5*,0.1
Cc1cc(C(O)c2ncc(-c3ccccc3C)[nH]2)ccc1F (configuration not stated),nt,nt,nt,103.0,nt,-1.0
Cc1ccnc(NC(=O)c2sc3ccccc3c2Cl)c1,-22.4,22.4,11.8,106.0,-0.1,3.8
NNC(=O)c1ccc(COc2cccc3ccccc23)o1,-20.1,20.1,68.8*,92.0,1.0,2.9
Cc1cccnc1Nc1nc(-c2ccccc2)cs1,-8.1,8.1,55.3*,97.0,2.3,3.8
c1ccc(-c2nc(NC3CCCC3)c3ccccc3n2)cc1,-43.0,43.0,53.4*,100.0,-1.8,3.8
COC(=O)C(C)NC(=O)c1cn(-c2ccccc2OC)c(=O)c2ccccc12 (configuration not stated),16.9,-16.9,1.6,77.0,-1.6,0.1
COc1ccc(Cl)cc1NC(=O)c1c(-c2ccccc2)noc1C,-75.6,75.7*,11.1,99.0,0.2,-0.8
O=C(CSc1ccsc1[N+](=O)[O-])NCCc1ccc(Cl)cc1,15.6,-15.6,9.0,102.0,-0.4,0.6
CC1=C(/C=C/C(C)=C/C=C/C(C)=C/C(=O)Nc2ccc(O)cc2)C(C)(C)CCC1,-98.0,98.0*,-1.5,106.0,nt,-1.9
COc1ccc2ccccc2c1/C=N/NC(=O)c1cccc([N+](=O)[O-])c1,-86.2,86.2*,4.0,97.0,-0.7,2.1
COc1ccc(NC(=O)COc2cccnc2[N+](=O)[O-])cc1OC,-0.1,0.1,4.8,98.0,-1.1,0.0
SMILES,SR-BI uptake up,SR-BI HDL uptake,AHR act,ABCB6 inh 2,HIF act,GAA850 FXN act
COc1cc(OC)c(C=CC(=O)c2ccccc2O)c(OC)c1,-72.6,72.6*,nt,100.0,nt,-0.1
COc1ccccc1-n1c(=O)oc2ccc(Cl)cc2c1=O,29.0,-29.0,68.2*,100.0,nt,1.4
O=S(=O)(NCCN1CCCC1)c1ccc(Br)cc1,62.0*,-62.0,-1.1,96.0,1.3,0.8
COc1ccc(CCNC(=O)COC(=O)CCC(=O)c2cccs2)cc1OC,8.3,-8.3,0.0,100.0,nt,0.3
O=C(NC(=S)NNC(=O)c1ccc(Cl)cc1Cl)c1cccnc1,9.9,-9.9,-1.0,101.0,1.2,2.1
CSC1=NC(C(Cl)(Cl)Cl)N=C(c2ccc(C)cc2)N1 (configuration not stated),-1.3,1.3,66.8*,102.0,0.1,-2.7
Cn1cnnc1SCc1ccccc1Br,nt,-24.1,-3.1,98.0,-0.1,-0.1
CCOC(=O)c1c(NC(=O)Cn2nc(C(F)(F)F)cc2C)sc(C)c1C,-30.4,30.4,-0.7,104.0,-0.3,0.2
CCCCn1c(=N)n(CC(=O)O)c2ccccc21,21.2,-21.2,1.9,88.0,0.1,1.2
CN1C(=O)/C(=C/c2ccccc2OCc2ccc(F)cc2)N(C)C1=S,-52.8,52.8,77.5*,98.0,-0.3,1.1
COc1cc(-c2c(C#N)c(N)nc(SCc3ccncc3)c2C#N)cc(OC)c1OC,18.3,-18.3,4.7,97.0,-1.3,-7.6
COc1cc(/C=C/C(=O)c2ccc3c(c2)OCCO3)cc(Br)c1OCC(=O)N(C)C,-38.5,38.5,-3.0,105.0,25.0*,-7.6
Cc1c(C(=O)NCCCn2ccnc2)oc2ccccc12,1.0,-1.0,58.9*,98.0,0.2,-0.7
C[C@H](NC(=O)[C@@H]1Cc2ccccc2CN1C(=O)OC(C)(C)C)C(=O)NCC1CCCO1 (some centres not stated),2.5,-2.5,-1.4,100.0,0.3,0.8
COC(=O)c1ccc(C(C(=O)NCc2ccccc2)N(Cc2ccco2)C(=O)c2cnccn2)cc1 (configuration not stated),39.2,-39.1,-0.4,98.0,174.0*,-3.2
O=C(CC1CCCC1)NCCS(=O)(=O)N1CCN(c2ccc(F)cc2)CC1,2.2,-2.2,4.1,100.0,-2.7,-0.9
C/C(=N\NC(=O)c1cc2c(s1)CCC(C)C2)c1ccncc1 (configuration not stated),-60.0,60.0,55.9*,109.0,0.3,7.3
O=C(NCc1cccnc1)c1cccc(Cl)c1,21.7,-21.7,3.6,91.0,0.0,-0.1
O=C(CCNC(=O)c1ccc(Br)cc1)Nc1ccccc1N1CCCCC1,-23.9,23.9,-2.6,94.0,-0.5,0.2
O=C(/C=C/c1ccco1)NC(=S)Nc1cccc(-c2nc3ccccc3o2)c1,-5.4,5.4,56.8*,96.0,3.2,-1.3
CC(C)OC(=O)CSc1nc2cc3c(cc2cc1C#N)OCO3,-49.3,49.3,19.6,98.0,3.3,5.2
Cc1ccc2nc(/C(C#N)=C/c3cn[nH]c3-c3ccc(F)cc3)[nH]c2c1,-24.4,24.4,76.5*,103.0,4.8,-4.7
CCS(=O)(=O)c1ncc(Cl)c(C(=O)Nc2ccc(S(=O)(=O)N(C)c3ccccc3)cc2)n1,-85.5,85.5*,-0.5,39.0*,-3.8,-15.9
CC1C(=O)N(Cc2cn(CC3CCCCC3)nn2)CCS(=O)(=O)N1Cc1ccc(-c2ccncc2)cc1 (configuration not stated),nt,nt,nt,103.0,nt,-3.3

# Assay outcomes from PubChem BioAssay.
